These results are taken from publication PMC3319149 (European Journal of Pharmaceutical Sciences, 2012).

Where “and” joins values, the source holds several entries; their conditions need not be identical. Equal entries are not always repeated. Entries after “also recorded” stand apart in the source; their conditions may differ. Where two headings read alike, the source gives them in different places. Marks after values point to notes of the source that are not given here.

Data set [1] addresses T1, NTCP (Homo sapiens, UniProt Q14973).
T1 sequence (Q14973 1-349): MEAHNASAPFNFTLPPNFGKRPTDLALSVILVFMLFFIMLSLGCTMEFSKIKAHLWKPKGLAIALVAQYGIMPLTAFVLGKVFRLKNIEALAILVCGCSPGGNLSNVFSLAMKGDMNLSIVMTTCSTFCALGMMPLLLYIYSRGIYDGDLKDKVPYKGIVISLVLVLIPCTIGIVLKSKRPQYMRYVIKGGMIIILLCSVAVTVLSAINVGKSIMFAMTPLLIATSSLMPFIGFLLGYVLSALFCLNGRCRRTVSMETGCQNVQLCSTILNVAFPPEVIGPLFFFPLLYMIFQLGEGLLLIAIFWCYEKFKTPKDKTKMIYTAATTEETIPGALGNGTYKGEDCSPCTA
As to the kind of experiment: Taurocholate uptake inhibition study in NTCP-HEK monolayers. Format: cell-based.

The target in data set [2] is T2, ASBT (Homo sapiens, UniProt Q12908).
T2 sequence (Q12908 1-348): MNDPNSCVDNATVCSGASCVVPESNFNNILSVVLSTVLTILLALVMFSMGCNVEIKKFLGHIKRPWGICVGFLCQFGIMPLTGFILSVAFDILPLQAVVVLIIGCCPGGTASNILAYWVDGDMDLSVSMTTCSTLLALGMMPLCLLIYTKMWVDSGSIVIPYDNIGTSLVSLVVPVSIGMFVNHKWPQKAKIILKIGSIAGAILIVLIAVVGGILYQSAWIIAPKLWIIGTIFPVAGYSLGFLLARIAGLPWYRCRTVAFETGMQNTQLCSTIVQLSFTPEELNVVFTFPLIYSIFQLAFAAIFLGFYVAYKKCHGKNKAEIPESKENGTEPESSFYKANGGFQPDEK
To be noted: read-out: Ki (μM) ASBT; ASBT-MDCK; ref Balakrishnan et al., 2006b; cited from earlier work.

Data set [3] concerns ASBT-MDCK monolayers. To be noted: passive permeability, ref Balakrishnan et al., 2006b; cited from earlier work.
In the next data set the test system is NTCP-HEK monolayers. As to the kind of experiment: Passive permeability from uptake in sodium-free buffer, NTCP-HEK monolayers. Format: in vitro ADME.
Data set [4] deals with T2, ASBT. As to the kind of experiment: Taurocholate uptake inhibition study in ASBT-MDCK monolayers. Format: cell-based. To be noted: for Ki: read-out: Ki (μM) ASBT, inhibition of [3H]-taurocholate uptake (2.5 μM cold TCA), 10 min, 37 °C.
For data set [5], the target named is T1, NTCP. As to the kind of experiment: Assessment of inhibition type. To be noted: inhibitor 118 μM (I/Ki = 10), taurocholate 1–200 μM. Format: cell-based.
Data set [6] relates to ASBT-MDCK monolayers. As to the kind of experiment: Passive permeability from uptake in sodium-free buffer, ASBT-MDCK monolayers. Format: in vitro ADME.
Data set [7] addresses T2, ASBT. As to the kind of experiment: Assessment of inhibition type. To be noted: inhibitor 152 μM (I/Ki = 10), taurocholate 1–200 μM. Format: cell-based.
The target in data set [8] is T1, NTCP. As to the kind of experiment: Uptake study in NTCP-HEK monolayers. Format: cell-based. Summed up:
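Stably transfected NTCP-HEK cells (hygromycin selection) were seeded at 2.5 × 10⁵/well on poly-D-lysine plates, cultured two days and washed with HBSS. Analogue was given at 1 to 250 μM in HBSS or sodium-free buffer (NaCl replaced by tetraethylammonium chloride). Read-out was acetonitrile lysis then LC/MS. Kinetics were fitted by nonlinear regression (eqns 2, 3). Jmax was normalized to same-occasion taurocholate Jmax. Highest distinguishable Kt = (Jmax/2)/Pp.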

The target in data set [9] is T2, ASBT. The data set is described as follows: Uptake study in ASBT-MDCK monolayers. Format: cell-based.
Setting [10] is: Ki (μM) NTCP, inhibition of [3H]-taurocholate uptake (2.5 μM cold taurocholate), NTCP-HEK monolayers, 5 min, 37 °C.
[11] abbreviates: passive permeability, sodium-free buffer, NTCP-HEK.
Setting [12] is: read-out: Ki (μM) NTCP, inhibition of [3H]-taurocholate uptake (2.5 μM cold taurocholate), NTCP-HEK monolayers, 5 min, 37 °C.
Where [13] appears, read: read-out: NTCP inhibitor class (strong / moderate / weak), class by Ki, NTCP-HEK.

As to `C[C@H](CCC(=O)O)[C@H]1CC[C@H]2[C@@H]3[C@H](O)C[C@@H]4C[C@H](O)CC[C@]4(C)[C@H]3CC[C@]12C` [CDCA, chenodeoxycholic acid, reference compound], the Ki on NTCP [1] (setting [10]) is 0.939 ± 0.057 µM; on ASBT [2], 1.94 ± 0.17 µM. In addition, in the data set with ASBT-MDCK monolayers [3], the “ASBT Pp*10^6 (cm/s)” value was 20.7±0.7 ^a ×10^−6 cm/s. The “NTCP Pp*10^6 (cm/s)” value in the data set with NTCP-HEK monolayers (setting [11]) was 60.7±0.5 ×10^−6 cm/s.

`C[C@H](CCC(=O)O)[C@H]1CC[C@H]2[C@@H]3[C@@H](OC(=O)c4ccc(F)cc4)C[C@@H]4C[C@H](O)CC[C@]4(C)[C@H]3CC[C@]12C` [Compound 3, 7-(4-fluorobenzoyloxy) ursodeoxycholate]: the Ki on NTCP [1] (setting [12]) was 183 ± 32 µM; at NTCP [1] (setting [13]), over 100 µM; on ASBT [4], 10.3 ± 1.1 µM.

For the compound `C[C@H](CCC(=O)NCC(=O)O)[C@H]1CC[C@H]2[C@@H]3[C@@H](OC(=O)c4cccnc4)C[C@@H]4C[C@H](O)CC[C@]4(C)[C@H]3CC[C@]12C` [Compound 8, 7-nicotinoyl glycoursodeoxycholate], the “type of inhibition of NTCP (best fitting model)” value at NTCP [5] is “competitive inhibitor; also recorded: competitive model was the best fitting model”. Also, the Ki worked out at 11.8 ± 2.1 µM at NTCP [1] (setting [12]) and 15.2 ± 0.8 µM on ASBT [4]. Besides, in the data set on NTCP-HEK monolayers (setting [11]), the “NTCP Pp*10^6 (cm/s)” value is given as 7.26±0.45 ×10^−6 cm/s. Also, the “ASBT Pp*10^6 (cm/s)” value with ASBT-MDCK monolayers [6] (passive permeability, sodium-free buffer, ASBT-MDCK) was 0.95±0.05 ×10^−6 cm/s. In addition, the “type of inhibition of ASBT (best fitting model)” value at ASBT [7] is given as “competitive inhibitor; also recorded: competitive model was the best fitting model”.

Take `C[C@H](CCC(=O)NCC(=O)O)[C@H]1CC[C@H]2[C@@H]3[C@H](O)C[C@H]4C[C@H](OC(=O)c5cccnc5)CC[C@]4(C)[C@H]3CC[C@]12C` [Compound 10, 3-nicotinoyl glycochenodeoxycholate]: the Ki is 5.38 ± 0.44 µM on NTCP [1] (setting [12]), under 25 µM at NTCP [1] (setting [13]) and 6.45 ± 0.66 µM on ASBT [4]. The “NTCP Norm Jmax” value at NTCP [8] (Jmax normalized to taurocholate Jmax of the same occasion, NTCP-HEK) is 1.48. Also, on NTCP [8] (not normalized, NTCP-HEK), the “Jmax NTCP” value was determined as 0.00298 nmol/s/cm^2. The “NTCP Kt” value on NTCP [8] (uptake into NTCP-HEK monolayers) is 16.3 µM and 16.3 ± 3.0 µM. Besides, the “NTCP Pp*10^6 (cm/s)” value in the data set on NTCP-HEK monolayers is on record as 12.7±0.9 ×10^−6 cm/s. The “ASBT Pp*10^6 (cm/s)” value in the data set on ASBT-MDCK monolayers [6] (MDCK) was 5.62±0.13 ×10^−6 cm/s. The “ASBT Norm Jmax” value at ASBT [9] (Jmax normalized to taurocholate Jmax of the same occasion, ASBT-MDCK) was 2.11 and 2.1. For the same compound, the “Jmax ASBT” value at ASBT [9] (not normalized, ASBT-MDCK) is 0.000242 nmol/s/cm^2. For the same compound, the “ASBT Kt” value on ASBT [9] (uptake into ASBT-MDCK monolayers, 10 min) was 8.49 µM and 8.49 ± 1.34 µM.

Consider `C[C@H](CCC(=O)O)[C@H]1CC[C@H]2[C@@H]3C(=O)C[C@@H]4CC(=O)CC[C@]4(C)[C@H]3CC(=O)[C@]12C` [Compound 13, dehydrocholic acid], for which the Ki at NTCP [1] (setting [10]) is 355 ± 59 µM; at NTCP [1] (NTCP inhibitor class (strong / moderate / weak), class by Ki, NTCP-HEK), over 100 µM. The “NTCP inhibitor class (strong / moderate / weak)” value on NTCP [1] (class by Ki, NTCP-HEK) is recorded as “weakly”. In addition, the “Ki (μM) ASBT” value on ASBT [4] (inhibition of [3H]-taurocholate uptake (2.5 μM cold TCA), 10 min, 37 °C) is “did not inhibit; also recorded: did not show any ASBT inhibition; also recorded: No inhibition”.

As to `COC(=O)CC[C@@H](C)[C@H]1CC[C@H]2[C@@H]3[C@@H](O)C[C@@H]4C[C@H](O)CC[C@]4(C)[C@H]3CC[C@]12C` [Compound 16, methyl ursodeoxycholate], the Ki on NTCP [1] (setting [12]) amounted to 1.22 ± 0.1 µM; at ASBT [4], 29.8 ± 5.1 µM.

In the case of `C[C@H](CCC(=O)O)[C@H]1CC[C@H]2[C@@H]3[C@@H](O)C[C@@H]4C[C@H](O)CC[C@]4(C)[C@H]3CC[C@]12C` [UDCA, ursodeoxycholic acid, reference compound], the values for the Ki on NTCP [1] (setting [10]) and at ASBT [2] were 4.9 ± 0.47 µM and 22.6 ± 3 µM, respectively. Further, in the data set with ASBT-MDCK monolayers [3], the “ASBT Pp*10^6 (cm/s)” value is 21.2±0.9 ^a ×10^−6 cm/s. Further, in the data set on NTCP-HEK monolayers (setting [11]), the “NTCP Pp*10^6 (cm/s)” value is given as 27.2±0.8 ×10^−6 cm/s.

`C[C@H](CCC(=O)NCCS(=O)(=O)O)[C@H]1CC[C@H]2[C@@H]3[C@H](O)C[C@@H]4C[C@H](O)CC[C@]4(C)[C@H]3C[C@H](O)[C@]12C` [taurocholate, Taurocholic acid, reference compound]: the “taurocholate Kt NTCP” value at NTCP [8] (value Kt was set to in regression) was 5.31 µM.
